Only some compounds are listed: those with a hit (about 3.3% of all), similar ones and a draw of the others.
PRMT1 inh: PRMT1 (human) inhibition, primary screen. recombinant PRMT1, activity-based probe fluorescence polarization. inhibition, % at 2.79 µM. 370,000 tested, 1.3% active. AID 652257;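 active = inhibition above about 21% made by adding two undisclosed values, limit read from the data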
Target sequence (Q99873 whole entry, looked up): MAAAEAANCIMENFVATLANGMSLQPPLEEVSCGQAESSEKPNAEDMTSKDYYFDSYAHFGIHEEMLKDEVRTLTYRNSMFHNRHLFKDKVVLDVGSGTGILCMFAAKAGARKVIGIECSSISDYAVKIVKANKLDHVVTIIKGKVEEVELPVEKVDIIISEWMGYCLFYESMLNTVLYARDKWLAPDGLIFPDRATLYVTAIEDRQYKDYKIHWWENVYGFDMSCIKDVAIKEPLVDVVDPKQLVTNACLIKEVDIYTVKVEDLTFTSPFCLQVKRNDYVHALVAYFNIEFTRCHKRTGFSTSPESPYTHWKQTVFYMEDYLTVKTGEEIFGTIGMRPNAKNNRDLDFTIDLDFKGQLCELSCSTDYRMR
TCR-CD3 inh: blocks the human TCR-CD3 interaction; TAMRA-labeled TCR probe fluorescence, biochemical; inhibition, % at 9.4 µM; 360,000 tested, 0.37% active; AID 651800;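 note: recombinant mutant TCR 2C K166C tagged with TAMRA read by polarization; 0% = receptor in buffer alone and 100% = receptor with positive control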
SIAE inh: human SIAE inhibition, primary screen | inhibition, % at 9.66 µM | SIAE FP-Rh probe binding, fluorescence polarization | Q9HAT2 | 370,000 tested, 0.69% active | AID 1053197;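 active = inhibition above a cutoff: mean of compounds within the control limits plus 3 SD of those, cut at about 17% in these data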;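 note: 0% = plate median of compound wells and 100% = probe without SIAE protein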
rCAG binder: r(CAG) repeat RNA binding; TO-PRO-1 dye displacement fluorescence; inhibition, % at 3 µM; 370,000 tested, 1.3% active; AID 651821;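 active = inhibition above the plate cutoff, the mean of all test compounds on that plate plus 3 SD, cut at about 35% in these data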;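 note: 0% = DMSO alone and 100% = 100 µM mitoxantrone as full dye displacement; higher means more dye released from RNA so lower well fluorescence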
ABHD4 inh: ABHD4 (mouse) inhibition, primary FP screen | inhibition, % at 8.92 µM | 370,000 tested, 0.54% active | purified mABHD4, FP-Rh probe fluorescence polarization | Q8VD66;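 active = inhibition exceeding the mean over every tested compound plus 3 SD, cut at about 30% in these data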;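 note: 0% = plate median of compound wells and 100% = S159A mutant with DMSO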
Target sequence (Q8VD66 whole entry, looked up): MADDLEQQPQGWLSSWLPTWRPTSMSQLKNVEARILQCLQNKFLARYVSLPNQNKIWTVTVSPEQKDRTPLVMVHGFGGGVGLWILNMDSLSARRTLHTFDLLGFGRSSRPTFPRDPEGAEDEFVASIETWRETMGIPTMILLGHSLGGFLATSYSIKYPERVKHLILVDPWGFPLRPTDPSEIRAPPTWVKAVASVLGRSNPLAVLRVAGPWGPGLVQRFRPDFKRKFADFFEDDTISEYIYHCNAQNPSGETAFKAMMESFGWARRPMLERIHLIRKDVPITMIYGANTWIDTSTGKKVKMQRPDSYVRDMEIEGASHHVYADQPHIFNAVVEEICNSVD
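System: mouse ABHD4 enzyme, wild type / Medium: HEPES pH 7.0, NaCl, Pluronic buffer / Reagent: FP-Rh activity-based fluorescent probe / Control set: S159A mutant high control, sample median low control / Detection: fluorescence polarization with parallel and perpendicular emission, 525/598 nm / Schedule: 45 min + 60 min at 25 °C / Compound dosing: 8.92 µM, single dose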
BSA probe FL: interferes with TAMRA-BSA probe, flagging TCR-CD3 hits; shares compounds with TCR-CD3 inh; TAMRA-labeled BSA probe fluorescence counterscreen; inhibition, % at 9.4 µM; 1,200 tested, 10% active; AID 652035; in the data active = inhibition above about 23%;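 note: 0% = buffer low control and 100% = reference high control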
TCR-CD3 conf: TCR-CD3 interaction inhibition, confirmation | inhibition, % at 9.4 µM | TAMRA-labeled TCR probe fluorescence binding assay | 1,200 tested, 48% active | shares compounds with TCR-CD3 inh
rCAG bind conf: r(CAG) RNA repeat binding, confirmation; shares compounds with rCAG binder; TO-PRO-1 dye displacement fluorescence; 4,300 tested, 70% active; inhibition, % at 3 µM;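 active = inhibition above a per-plate cutoff, the mean inhibition of sample wells plus 3 SD, cut at about 35% in these data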;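 note: loss of TO-PRO-1 fluorescence as compound displaces dye from 1x1 AA loop RNA; 0% = DMSO only wells and 100% = 100 µM mitoxantrone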
DNA CAG counter: DNA CAG dye complex inhibition counter-screen | shares compounds with rCAG binder | d(CAG) DNA oligo TO-PRO-1 dye displacement, fluorescence | inhibition, % at 3 µM | 4,300 tested, 94% active;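 active = inhibition above its plate's cutoff, the mean test-well inhibition plus 3 SD, cut at about 4.8% in these data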;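 note: 0% = DNA dye mix with DMSO and 100% = 100 µM mitoxantrone; hits displace the dye from DNA and so lower well fluorescence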
PRMT1 inh conf: confirmation of human PRMT1 inhibitors | 3,300 tested, 42% active | shares compounds with PRMT1 inh | recombinant His-PRMT1, activity-based probe fluorescence polarization | inhibition, % at 2.79 µM;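 active = mean inhibition across replicates above the hit cutoff derived for the earlier primary screen, cut at about 22% in these data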
ABHD4 confirm: ABHD4 (mouse) inhibition, FP confirmation; shares compounds with ABHD4 inh; purified mABHD4, FP-Rh probe fluorescence polarization; inhibition, % at 8.92 µM; 1,800 tested, 55% active;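 active = mean inhibition across replicates above the hit cutoff set in the primary screen, cut at about 30% in these data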;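 note: 0% = wild-type ABHD4 with DMSO and 100% = catalytically dead S159A mutant with DMSO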
SIAE confirm: human SIAE inhibition, confirmation; AID 1117263; shares compounds with SIAE inh; 2,300 tested, 13% active; inhibition, % at 9.66 µM; SIAE FP-Rh activity-based probe, fluorescence polarization;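 active = mean inhibition of the replicates above the hit cutoff set in the primary screen, cut at about 17% in these data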;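 note: 0% = SIAE with DMSO and probe and 100% = probe without SIAE; inhibitors lower polarization as more probe stays unbound to SIAE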
* = called active by the depositor; / = no result shown; ! = a repeat was not active. Cut-off read from the data, not from the text of the source, unless noted: active = inhibition above about 19%; inactive = the rest.

SMILES	PRMT1 inh	TCR-CD3 inh	SIAE inh	rCAG binder	ABHD4 inh	rCAG bind conf	DNA CAG counter	others
Cc1cc2ccccc2n1CCNC(=O)c1ccc(S(=O)(=O)N2CCCCC2)cc1	2.6	62.5*	37.4*	17.6	57.8*	/	/	BSA probe FL=4.8;TCR-CD3 conf=6.4;ABHD4 confirm=192.9*;SIAE confirm=-2.8
Cc1ccc(-n2c(SCC(=O)Nc3ccc(Oc4ccccc4)cc3)nnc2-c2ccco2)cc1	-0.5	/	-0.4	9.0	-7.6	/	/
COC(=O)/C(=C/Nc1ccc(O)cc1)[N+](=O)[O-]	47.5*	98.8*	25.1*	3.5	94.4*	/	/	BSA probe FL=2.6;TCR-CD3 conf=-1.0;ABHD4 confirm=-1.5;SIAE confirm=-2.5
COc1cccc2c1C(=O)c1c(O)c3c(c(O)c1C2=O)CC(O)(C(C)=O)CC3OC1CC(N(C)C)C(O)C(C)O1 (stereo unspecified)	193.2*	156.5*	63.8*	-0.1	71.9*	/	/	BSA probe FL=176.0*;TCR-CD3 conf=144.8*;PRMT1 inh conf=154.1*;ABHD4 confirm=60.5*;SIAE confirm=54.4*
COc1ccc(C(c2nnnn2-c2ccc(OC)cc2)N2CCN(C/C=C/c3ccccc3)CC2)cc1 (stereo unspecified)	-5.4	6.9	0.7	5.8	-0.4	/	/
O=C1CCCC/C1=C\Nc1ccc(O)cc1	26.3*	42.0*	21.7*	-0.1	54.4*	/	/	BSA probe FL=-5.2;TCR-CD3 conf=1.5;ABHD4 confirm=12.8;SIAE confirm=4.0
C/C(=C\C(=O)c1cccnc1)Nc1ccc(O)cc1	19.7	89.5*	26.3*	0.5	72.4*	/	/	BSA probe FL=5.4;TCR-CD3 conf=1.2;ABHD4 confirm=-4.7;SIAE confirm=3.2
Oc1ccccc1C=NNC(=S)NC1CC2C=CC1C2 (stereo unspecified)	4.2	8.4	7.2	6.3	11.5	/	/
O=C(CSC(=S)N1CCCCC1)Nc1ncc2c(n1)CCCC2=O	1.3	3.1	-5.2	-2.5	-11.8	/	/
Cc1ccc(CNC(=O)O[C@H]2CC[C@@]34CCCN3C(=O)CCC[C@H]4[C@H]2C)cc1	-3.8	/	6.8	/	-1.4	/	/
Cc1ccc(-n2c(SCC(=O)Nc3ccccc3-c3ccccc3)nnc2-c2cccs2)cc1	-2.8	/	-8.5	4.7	-13.5	/	/
CN(CCC#N)C(=O)COC(=O)C1c2ccccc2Oc2ccccc21	-1.9	6.6	2.7	0.7	-0.1	/	/
Cc1cc(N)ccc1-n1c(C)ccc1C	17.1	151.9*	53.6*	8.9	147.2*	/	/	BSA probe FL=5.5;TCR-CD3 conf=-0.3;SIAE confirm=3.2
COc1cc(C(=O)Nc2scc(-c3ccc(Br)cc3)c2C(=O)O)cc(OC)c1OC	-5.8	-1.4	23.4*	39.4*	-36.6	85.5*	53.3*	SIAE confirm=30.8*
COc1ccc(CCNC(=O)C(=O)NCC2OCCN2S(=O)(=O)c2ccc(Cl)cc2)cc1OC (stereo unspecified)	-1.2	7.7	-3.4	3.3	3.9	/	/
O=C(NC1CCCCN(Cc2ccc(Cl)cc2)C1=O)c1ccc(-c2ccccc2)cc1 (stereo unspecified)	-3.0	/	-14.0	9.6	-15.1	/	/
COC(=O)C(Cc1ccc(O)cc1)NC(=O)C1CCN(S(=O)(=O)c2ccc(C)cc2)CC1 (stereo unspecified)	-0.7	-7.1	1.0	-2.7	0.6	/	/
O=c1c(O)c(-c2ccc(O)c(O)c2)oc2cc(O)cc(O)c12	14.6	19.5*	18.4*	36.2*	33.9*	27.7	8.1*	BSA probe FL=-19.7;TCR-CD3 conf=18.4;ABHD4 confirm=32.9*;SIAE confirm=3.9
COc1cc(NCCCC(C)N)c2ncccc2c1 (stereo unspecified)	4.1	62.1*	44.2*	9.4	47.0*	/	/	BSA probe FL=21.6;TCR-CD3 conf=13.7;ABHD4 confirm=26.8
C=CCN1C(=O)[C@@H](CC(=O)NCc2cccc(C(F)(F)F)c2)[C@]2(C(=O)OC)CCCCC=C12	2.6	/	-1.9	0.7	-5.8	/	/
N#C/C(=C/c1ccc(O)c(O)c1)c1nc2ccccc2[nH]1	42.5*	35.5*	29.1*	5.4	58.2*	/	/	BSA probe FL=-12.0;TCR-CD3 conf=48.0*;PRMT1 inh conf=37.3*;ABHD4 confirm=65.0*;SIAE confirm=50.5*
Oc1ccc(/C=N/N=C(c2ccccc2)c2ccccc2)c(O)c1O	11.9	34.8*	20.3*	30.0	41.9*	/	/	BSA probe FL=-11.2;TCR-CD3 conf=28.0*;ABHD4 confirm=34.2*;SIAE confirm=-15.4
O=C(O)c1ccc2c(c1)C1C=CCC1C(c1ccncc1)N2 (stereo unspecified)	-5.1	-2.2	0.6	-0.7	-0.9	/	/
Cc1ccc(OC(=O)CCS(=O)(=O)c2ccc(C)cc2)cc1	2.6	-8.2	-8.3	-0.8	-6.2	/	/
COc1ccc(C2=NN(c3ccccc3)C(=O)/C2=C\c2ccc(O)c(OC)c2)cc1	1.6	4.4	19.0*	56.6*	4.3	65.9*	28.6*	SIAE confirm=5.5
SMILES	PRMT1 inh	TCR-CD3 inh	SIAE inh	rCAG binder	ABHD4 inh	rCAG bind conf	DNA CAG counter	others
COC(=O)[C@]12C[C@H](CC(=O)N3CCCCC3)C(=O)N(Cc3ccccc3)C1=C[C@H](COCc1ccccc1)O[C@@H]2C	-5.5	/	-3.0	-0.3	-5.4	/	/
NC(=O)c1sc2nc3c(c(-c4ccco4)c2c1N)CCC3	46.9*	19.4*	2.9	42.5*	30.1*	4.3	4.3	BSA probe FL=4.0;TCR-CD3 conf=3.2;PRMT1 inh conf=3.5;ABHD4 confirm=8.2
Oc1c(Cl)cc(Cl)cc1/C=N/NC(=S)NC1CC2C=CC1C2 (stereo unspecified)	0.1	22.6*	19.6*	65.6*	39.0*	81.1*	47.4*	BSA probe FL=-17.6;TCR-CD3 conf=28.3*;ABHD4 confirm=41.1*;SIAE confirm=20.6*
Cc1nn(-c2ccccc2)c2sc(C(=O)NC3CCCCCCC3)cc12	-0.6	/	-0.6	9.6	-6.2	/	/
O=C1NC(=O)C(c2ccccc2[N+](=O)[O-])=C1Nc1ccc(O)c(Cl)c1	14.3	20.4*	18.9*	8.7	42.6*	/	/	BSA probe FL=-15.7;TCR-CD3 conf=-2.9;ABHD4 confirm=2.6;SIAE confirm=-0.6
COc1ccc(S[C@]2(C(=O)N(C)C)CC(=O)N(c3ccccc3)[C@@H]2c2ccc(OC)cc2)cc1	-2.6	/	2.8	-0.3	-5.8	/	/
O=[N+]([O-])c1c(Nc2ccccn2)cc(Cl)c2nonc12	11.7	45.1*	46.1*	14.9	37.0*	/	/	BSA probe FL=17.2;TCR-CD3 conf=14.3;ABHD4 confirm=6.4;SIAE confirm=2.6
O=C(CSc1nnc(NC(=O)c2c(F)cccc2F)s1)NCc1ccc(F)cc1	-2.3	4.2	0.1	3.0	3.3	/	/
Cc1cc(-c2csc(NC(=O)C3=COCCO3)n2)c(C)n1C	1.4	21.9*	26.3*	21.2	10.0	/	/	BSA probe FL=-9.9;TCR-CD3 conf=-3.5;SIAE confirm=-2.0
COc1ccc(/C=N/NC(=O)c2cc(O)c(O)c(O)c2)cc1Cn1cc([N+](=O)[O-])cn1	11.5	62.6*	46.0*	30.8	28.1	/	/	BSA probe FL=-9.7;TCR-CD3 conf=77.7*;SIAE confirm=1.9

Source: PubChem
